APP 5'UTR act: APP 5'UTR luciferase reporter activation; SH-SY5Y APP 5'UTR luciferase reporter, luminescence; zero percent = DMSO vehicle wells; activation, % at 2 µM; 1% of 190,000 active; AID 1276;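 active = activation above a set limit, based on mean plus 3 SD of controls, cut at about 140% in these data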
STAT3 activator: increases IL-6 driven STAT3 reporter signal | U3A cells, IL-6 STAT3-luciferase reporter, luminescence; 100% = signal with IL-6 EC80 alone | activation (% of control), % at 5.6 µM | 0.91% of 190,000 active | AID 871;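 active = activation above the screen-wide mean of compound activation plus 3 SD, cut at about 130% in these data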;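 also: 0% = background luminescence of wells with medium and substrate only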
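Material: STAT3-luciferase reporter U3A cells. Controls: IL-6-treated wells, 100% activation. Read-out: % activation versus median of IL-6-stimulated wells. Probe or stimulus: IL-6 stimulus at 33 ng/mL final. Timing: compound 1 h, then IL-6 6 h at 37 °C. Signal: reporter luminescence signal.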
STAT3 blocker: reduces IL-6 driven STAT3 reporter signal. U3A cells, IL-6 STAT3-luciferase reporter, luminescence; host cell line lacks STAT1. inhibition, % at 5.5 µM. 0.89% of 190,000 active;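 active = inhibition above the mean inhibition across all screened compounds plus 3 SD, cut at about 44% in these data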;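 also: 0% = DMSO only wells and 100% = 100 µM nifuroxazide control wells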
STAT1 activator: STAT1 signaling activation. NIH 3T3 STAT1-luciferase reporter, IFN-gamma, luminescence; 100% = IFN-gamma alone, no compound. activation (% of control), % at 5.5 µM. 2.6% of 200,000 active;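 active = activation above the screen-wide mean activation plus 3 SD, cut at about 130% in these data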;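 also: raw ratio to IFN-gamma control signal so 100% means no change and 0% no light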
STAT1 blocker: STAT1 signaling inhibition; AID 920; inhibition, % at 5.5 µM; 0.35% of 200,000 active; NIH 3T3 STAT1-luciferase reporter, IFN-gamma, luminescence;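 active = inhibition above a set limit, the mean inhibition across all tested compounds plus 3 SD, cut at about 34% in these data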;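 also: 0% = IFN-gamma with DMSO and 100% = IFN-gamma with 300 µM nifuroxazide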
NF-kB expr up: raises NF-kB expression in human neuronal cells. NF-kB reporter expression; stronger effect = higher value. fold change at 12.5 µM. 1.6% of 190,000 active; in the data active = fold change above about 3.3
Starred values were filed as active, the others as inactive; . = no result shown. In the library only some 5.1% were active in any assay of this set; here they are far more common.

SMILES | APP 5'UTR act | STAT3 activator | STAT3 blocker | STAT1 activator | STAT1 blocker | NF-kB expr up
Cc1c(C(=O)OCC2CCCO2)[nH]c2c1C(=O)CC(c1ccc(N(C)C)cc1)C2 (centres undefined) | -4 | 99 | 2 | 87 | 15 | 0.44
O=C(NC1CCCC1)c1ccc(Br)o1 | -16 | 99 | 7 | 103 | -4 | 1.3
O=C(N/N=C\c1ccc(F)cc1)c1ccc(F)cc1 | 15 | 116 | -5 | 145* | -51 | 1.8
Cc1cc(C(=O)Nc2sc3c(c2C#N)CCC(C)C3)no1 (centres undefined) | 66 | 81 | 25 | 139* | -42 | 1.1
CC(Sc1ccc2c(c1)OCCO2)C(=O)Nc1ccc(N2CCOCC2)cc1 (centres undefined) | 12 | 96 | 7 | 105 | -5 | 1.2
Nc1c(C(=O)Nc2ccc(Cl)cc2)oc2ccccc12 | 213* | 173* | -75 | 170* | -78 | 5.6*
O=C(NN=C1c2ccccc2-c2ccccc21)c1ccccn1 | 7 | 91 | 16 | 102 | -2 | 1.1
O=C(N/N=C/C(Br)=C\c1ccccc1)c1n[nH]c2c1CCC2 | -96 | 142* | -50 | 129* | -32 | 8.3*
Cc1ccc(-n2[nH]c(C)c(/C=N/Nc3ccc([N+](=O)[O-])cc3[N+](=O)[O-])c2=O)cc1C | -26 | 87 | 14 | 84 | 17 | 0.77
O=C(c1cccs1)N(C(=O)c1cccs1)c1ccc(Br)cn1 | 102 | 94 | 8 | 134* | -37 | 4*
O=C(Nc1ccc(-c2nc3ccccc3s2)c(OC(=O)c2ccccc2)c1)c1ccccc1 | 208* | 102 | -4 | 101 | -1 | 1.5
Cc1cccc(C(=O)N2CCC(=O)N(C(COCc3ccccc3)Cc3ccccc3)CC2)c1 (centres undefined) | -2 | 103 | -7 | 96 | 4 | 0.72
c1csc(-c2cnc3ccccc3n2)c1 | 93 | 103 | 1 | 129* | -29 | 2.6
COc1ccc(N2C(=O)c3ccccc3NC23CCCCC3)cc1 | 135 | 97 | 8 | 135* | -38 | 3.1
Cc1cccc(NC(=O)CCSc2ccccn2)c1 | 16 | 108 | -7 | 106 | -7 | 1.5
CC(=O)NC(C(=O)c1ccccc1)C(=O)c1ccccc1 | 8 | 95 | 5 | 92 | 9 | 0.94
COc1cc(/C=C(\C#N)c2nc3c(s2)CCCC3)ccc1O | 60 | 109 | -5 | 120 | -22 | 2.7
Clc1ccc(/C=N/Nc2nn[nH]n2)cc1 | 7 | 101 | 2 | 95 | 3 | 1.4
Nc1n[nH]c(N)c1N=Nc1ccc2c(c1)OCO2 | 1 | 99 | 3 | 132* | -34 | 1.8
Cc1ccc(Nc2nc(-c3cccs3)cs2)nc1 | 172* | 33 | 80* | 40 | 64* | 4.9*
Cc1cc(Cl)n2c(nc3cc(F)c(F)cc32)c1C#N | -88 | 123 | -17 | 131* | -36 | 0.11
COC(=O)c1ccc(COc2ccccc2[N+](=O)[O-])o1 | 33 | 102 | 1 | 115 | -17 | 1.3
Cc1ccc(-n2nnnc2SCC(=O)Nc2cccc(NC(=O)c3ccco3)c2)cc1C | -9 | 101 | 3 | 96 | 4 | 0.83
Clc1ccccc1-c1nc(N/N=C/c2cccnc2)c2ccccc2n1 | 0 | 75 | 33 | 92 | 8 | 0.44
COc1ccc2c(c1OC)C(=O)N(c1ccc(C)cc1)C2=O | -8 | 103 | 6 | 129* | -31 | 1.4
SMILES | APP 5'UTR act | STAT3 activator | STAT3 blocker | STAT1 activator | STAT1 blocker | NF-kB expr up
Cc1ccc(S(=O)(=O)N2CCCCC2)cc1NC(=O)CSc1ccc2c(c1)OCCO2 | 1 | 107 | -13 | 104 | -5 | 0.84
CC(C)CC(NS(=O)(=O)c1ccc2c(c1)oc(=O)n2C)C(=O)NC1CCCc2ccccc21 (centres undefined) | 12 | 103 | 6 | 103 | -4 | 1.6
O=C(O)CCC(=O)Nc1ccc(N=Nc2ccccc2)cc1 | 0 | 99 | 2 | 109 | -9 | 1.2
Cc1nn(-c2ccccc2)c(N)c1N=Nc1ccc2ccccc2c1 | 76 | 107 | 1 | 140* | -44 | 3.9*
COc1cccc(-n2c(C)cc(/C=C3/C(=N)N4C(=NC3=O)SN=C4S(C)(=O)=O)c2C)c1 | 19 | 106 | -5 | 111 | -13 | 1.3
COc1cc(NC(=O)c2cc3ccccc3o2)c(OC)cc1Cl | -15 | 154* | -57 | 99 | 1 | 1.1
COC(=O)CNC(=O)c1cccc(Cl)c1 | 18 | 104 | 2 | 104 | -6 | 1.1
O=C(CSc1nnc2ccccn12)Nc1cccc(-c2nc3ccccc3s2)c1 | 137* | 108 | -3 | 136* | -40 | 1.3
NNc1nc(-c2ccccc2)nc2sc3c(c12)CCCC3 | 171* | 139* | -40 | 140* | -44 | 1.7
Cc1ccc(NC(=O)c2ccc([N+](=O)[O-])o2)c(C)c1 | 7 | 85 | 23 | 108 | -9 | 2
CC(=O)N1N=C(c2ccc(Cl)cc2)OC1c1ccc(C(C)C)cc1 (centres undefined) | -10 | 123 | -21 | 133* | -36 | 1.6
CSc1ccccc1NC(=O)c1cc(CC(C)C)on1 | 36 | 106 | -7 | 111 | -11 | 2.3
Cc1cccc[n+]1CCCCCCCCCC[n+]1ccccc1C | 1 | 103 | 3 | 99 | 1 | 1
Cc1cc(NC(=O)c2cnn3c(C(F)(F)F)cc(-c4ccccc4)nc23)no1 | 16 | 85 | 22 | 89 | 1 | 0.41
COc1cc(S(=O)(=O)n2nnc3ccccc32)c(OC)cc1Cl | -5 | 86 | 18 | 80 | 35* | 1.4
Cc1ccn2cc(-c3cccc(NC(=O)C(C)C)c3)nc2c1 | 41 | 88 | 20 | 132* | -36 | 2.3
COc1ccc(N2C(=O)c3ccccc3NC23CCC(C)CC3)cc1 (centres undefined) | -3 | 109 | -11 | 107 | -8 | 2
COc1ccc(C(=O)Nn2c(SCc3cccc([N+](=O)[O-])c3)nc3ccccc3c2=O)cc1 | 94 | 96 | 7 | 144* | -49 | 0.86
COc1cccc(CN2CCCC(C(=O)N3CCCCC3)C2)c1OC (centres undefined) | -13 | 97 | 5 | 102 | -3 | 1.1
Cc1cccc(N2NC(=O)/C(=C/c3ccc(-c4ccc(Cl)c(C(=O)O)c4)o3)C2=O)c1 | 9 | 95 | 7 | 90 | 10 | 3.9*
Cn1c(CNc2ccccc2)nc2ccccc21 | 79 | 111 | -12 | 132* | -36 | 2.9
COc1ccc2o/c(=N/NC(=O)c3cccs3)c(C(N)=O)cc2c1 | 43 | 107 | 5 | 138* | -42 | 0.61
CCOc1ccc2nc(NC(=O)c3cnccn3)sc2c1 | 38 | 86 | 18 | 138* | -42 | 3.3
COc1cccc(N2CCN(c3cnc4ccccc4n3)CC2)c1 | 41 | 95 | 8 | 134* | -41 | 1.1
CCOc1cc(S(=O)(=O)n2ccc(C)n2)ccc1Br | -11 | 77 | 32 | 93 | 6 | 1
Cc1ccnc(NC(=O)c2sc3cc(Cl)ccc3c2Cl)c1 | 171* | 100 | 5 | 111 | -12 | 3.6*
CCOC(=O)c1ccc(NC(=O)N2CCc3ccccc32)cc1 | 205* | 94 | 10 | 125 | -27 | 7.9*

Source: PubChem BioAssay (several laboratories)
